Experiment [1] concerns Ca45 2+ uptake in 3T3-L1 adipocytes. Briefly: Ca45 2+ uptake assay in 3T3-L1 adipocytes. The experiment is classed as cell-based, mouse. As to conditions: differentiated 3T3-L1 adipocytes, 3 min, pH 7.4, 37°C; ISO 100 nM. A digest of the protocol: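 Differentiated adipocytes were washed twice, 15 min apart, at 37°C in 150 mM NaCl, 5 mM KCl, 2 mM CaCl2 and 10 mM HEPES, pH 7.4. They were then incubated 3 min in Ca-free buffer with 2 μCi 45Ca2+, peptide at several concentrations and isoproterenol 100 nM. Stop with ice-cold Ca-free buffer containing 2 mM EGTA and 1 mM LaCl3, then three washes. Lysis in 0.1% Triton X-100; scintillation counting, cpm/well.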

A further experiment concerns C3aR1. As to conditions: cited from earlier work.
Experiment [2] addresses T1, m*C3aR1 (murinized hC3aR1) (Homo sapiens, UniProt Q16581, C420S/L413V/S400L/V103I/V419M).
T1 sequence (Q16581 1-482 V103I/S400L/L413V/V419M/C420S): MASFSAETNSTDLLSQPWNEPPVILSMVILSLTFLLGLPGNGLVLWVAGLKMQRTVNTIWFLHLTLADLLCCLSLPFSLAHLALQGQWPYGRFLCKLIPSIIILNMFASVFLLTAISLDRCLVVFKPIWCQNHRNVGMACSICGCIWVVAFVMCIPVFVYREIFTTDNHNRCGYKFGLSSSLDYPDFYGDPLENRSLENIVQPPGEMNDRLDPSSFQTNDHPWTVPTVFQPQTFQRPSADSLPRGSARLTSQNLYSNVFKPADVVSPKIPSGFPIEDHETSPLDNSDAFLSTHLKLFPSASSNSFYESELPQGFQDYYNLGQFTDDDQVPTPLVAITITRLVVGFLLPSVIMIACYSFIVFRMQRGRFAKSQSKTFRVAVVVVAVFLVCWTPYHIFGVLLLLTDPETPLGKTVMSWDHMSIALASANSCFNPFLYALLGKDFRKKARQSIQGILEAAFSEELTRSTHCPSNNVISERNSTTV
Nature of the experiment: Tango β-arrestin recruitment assay, murinized hC3aR1. It is filed as cell-based. The settings on record: ratio of EC50 hC3aR1 / m*C3aR1. Background: Recruitment of arrestin is a read-out of receptor activation apart from second messengers.

For experiment [3], the system named is C3aR1 R161A, R340A and D417A mutants. As to conditions: R340A, and D417A mutations, ref Sun et al., 1999; cited from earlier work.
Another experiment relates to 3T3-L1 adipocytes. Nature of the experiment: Lipolysis. It is filed as cell-based, mouse. The settings on record: 1 h pretreatment, ISO 50 nM, no TLQP-21. A digest of the protocol:
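Adipocytes serum-starved 3 h in KRH buffer (HEPES 10 mM, CaCl2 2.2 mM, glucose 5.4 mM) with 1% fatty-acid-free BSA, then treated in KRH with 4% BSA. Inhibitors given as 1 h pretreatment (SKF-96365 dose series; AnC0A4 or KN-62 1 μM) before isoproterenol 50 nM. Medium heat-inactivated 60°C for 20 min. Free glycerol read colorimetrically at 540 nm, normalized to Bradford protein, fold over control.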

Another experiment deals with [Ca2+]i in 3T3-L1 cells. Briefly: Fluo-4 intracellular calcium in 3T3-L1 cells. The settings on record: SKF-96365 20 μM; for effect of inhibitor on TLQP-21-induced [Ca2+]i increase: TLQP-21 10 μM. It is filed as cell-based, mouse. A digest of the protocol:
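Cells plated at 60% confluency on collagen-coated slides. Next day, loaded 30 min in HBSS with 2.5 μM Fluo-4 AM, washed 30 min, imaged live at 20X every second for 3 min. Agents added at 30 s; HBSS negative, ionomycin and UTP positive controls. Per-cell AUC over first 60 s, background-subtracted, basal-normalized, control-normalized, scaled 0–1; 8–50 cells, 2 experiments.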

Entries after “also recorded” stand apart in the source; their conditions may differ. Where a name gives a salt, the structure may show the parent alone.

Turning to `CC(C)NCC(O)c1ccc(O)c(O)c1` (centres unmarked) [ISO, Isoproterenol hydrochloride], the “Ca45 2+ uptake from the medium” value in experiment [1] was “did not increase Ca45^2+ uptake under our experimental conditions and did not potentiate TLQP-21-mediated effects; also recorded: does not modify TLQP-21-induced Ca45^2+ uptake from the medium”.

Regarding HFHHALPPAR, the “biological activity of modified or truncated peptides” value in the experiment with C3aR1 (ref Cero et al., 2014) is “only retained minimal biological activity”.

For “C3a: 77-amino-acid, full-length C3a; in b45 apparently the C3a63–77 peptide”, the “increase in β-arrestin potency at m*C3aR1 versus hC3aR1” value in experiment [2] was 8.5 fold. Moreover, in experiment [3], the “C3a binding affinity to C3aR1 mutants” value is on record as “complete loss of C3a binding affinity to C3aR1”.

Consider `COc1ccc(CCCOC(Cn2ccnc2)c2ccc(OC)cc2)cc1` (centres unmarked) [SKF-96365], for which the “effect of inhibitor on basal or ISO-induced lipolysis” value in the experiment with 3T3-L1 adipocytes is reported as “without affecting basal or ISO-induced lipolysis”. Further, in experiment [Ca2+]i in 3T3-L1 cells, the “basal fluorescence (Fluo-4)” value is reported as “mild SKF-96365-induced elevation of basal fluorescence” and the “effect of inhibitor on TLQP-21-induced [Ca2+]i increase” value was “TLQP-21-induced increase in [Ca^2+]i, measured by Fluo-4 fluorescence, is blocked; also recorded: blocked the TLQP-21-induced increase in [Ca^2+]i”.

Consider “C3a63–77: C3aR1 agonist C3a63–77 (LRRQHARASHLGLAR; C3a anaphylatoxin; UniProt P01024 734-748, looked up, fragment)”, for which the “increase in β-arrestin potency at m*C3aR1 versus hC3aR1” value in experiment [2] stood at 8.5 fold.

Regarding RRRHFHHALPPAR, the “biological activity of truncated peptide” value in the experiment with C3aR1 (ref Rivolta et al., 2017) is listed as “retains full biological activity”.

As for `NC(N)=NCCC[C@H](NC(=O)COCC(c1ccccc1)c1ccccc1)C(=O)O` [SB290157], the “effect of inhibitor on TLQP-21-induced [Ca2+]i increase” value in experiment [Ca2+]i in 3T3-L1 cells is given as “antagonized TLQP-21-mediated calcium influx; also recorded: this effect is antagonized by the C3aR1 antagonist SB290157”.

For `CN([C@@H](Cc1ccc(OS(=O)(=O)c2cccc3cnccc23)cc1)C(=O)N1CCN(c2ccccc2)CC1)S(=O)(=O)c1cccc2cnccc12` [KN-62], in the experiment on 3T3-L1 adipocytes, the “effect of inhibitor on basal or ISO-induced lipolysis” value was “without affecting basal or ISO-induced lipolysis per se”.

The values above are taken from publication PMC6753381 (Cell reports, 2019).
